Assay results as given in ChEMBL document CHEMBL1134467, “Novel, nonpeptidic cyanamides as potent and reversible inhibitors of human cathepsins K and L” (J Med Chem, 2001).

Columns and labels:
Cathepsin K [1] = target: T1, Cathepsin K (Homo sapiens, UniProt P43235); test: Inhibitory activity tested against Human Cathepsin K using Z-Phe-Arg-pNA as substrate
T1 sequence (P43235 whole entry): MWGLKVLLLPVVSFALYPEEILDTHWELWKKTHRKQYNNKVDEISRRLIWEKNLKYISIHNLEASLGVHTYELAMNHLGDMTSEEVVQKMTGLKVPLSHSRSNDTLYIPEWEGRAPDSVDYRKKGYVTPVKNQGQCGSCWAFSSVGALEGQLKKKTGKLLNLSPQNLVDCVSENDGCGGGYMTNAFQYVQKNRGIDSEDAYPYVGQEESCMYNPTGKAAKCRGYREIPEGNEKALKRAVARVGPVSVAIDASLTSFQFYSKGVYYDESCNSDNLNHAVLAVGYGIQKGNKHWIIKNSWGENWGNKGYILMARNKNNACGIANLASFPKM

Cathepsin B = Cathepsin B (Homo sapiens, UniProt P07858); test: Inhibitory activity tested against Human Cathepsin B using Z-Phe-Arg-pNA as substrate
Procathepsin L = Procathepsin L (Homo sapiens, UniProt P07711); test: Inhibitory activity tested against Human Cathepsin L using Z-Phe-Arg-pNA as substrate
Cathepsin K [2] = target: T1, Cathepsin K; test: Inhibitory activity tested against Human Cathepsin K […] using gelatinase assay
Summary of the method: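 Recombinant human cathepsin K gelatinase activity on DQ gelatin, 0.25 mg/mL final. Run in 50 mM MES pH 5.5 with 2.5 mM DTT, 2.5 mM EDTA and 10% DMSO, enzyme 2–4 nM, 30 min compound preincubation. Fluorescein release read at ex 495/em 515 nm. IC50 from a four-parameter logistic fit.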

[3] = target: T2, Cathepsin K (Homo sapiens) (UniProt P43235); test: Pre-steady-state kinetic parameter for inhibition of human cathepsin K
T2 sequence (whole entry): T1 sequence (P43235 whole entry)
Summary of the method: (§1)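 Slow-binding kinetics with cathepsin K (0.1 nM final, added to start the reaction) in 50 mM MES pH 5.5, 2.5 mM DTT, 2.5 mM EDTA, 10% DMSO, room temperature, stirred 1 mL cells. Z-Phe-Arg-AMC at 10-fold below Km (Km 30 μM), fluorescence ex 355/em 460 nm. Progress curves fitted for kobs; Ki, kon, koff averaged over at least three inhibitor concentrations.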

Papain = target: T3, Papain (Carica papaya, UniProt P00784); test: Inhibitory activity tested against papain at a pH 5.5
T3 sequence (P00784 whole entry): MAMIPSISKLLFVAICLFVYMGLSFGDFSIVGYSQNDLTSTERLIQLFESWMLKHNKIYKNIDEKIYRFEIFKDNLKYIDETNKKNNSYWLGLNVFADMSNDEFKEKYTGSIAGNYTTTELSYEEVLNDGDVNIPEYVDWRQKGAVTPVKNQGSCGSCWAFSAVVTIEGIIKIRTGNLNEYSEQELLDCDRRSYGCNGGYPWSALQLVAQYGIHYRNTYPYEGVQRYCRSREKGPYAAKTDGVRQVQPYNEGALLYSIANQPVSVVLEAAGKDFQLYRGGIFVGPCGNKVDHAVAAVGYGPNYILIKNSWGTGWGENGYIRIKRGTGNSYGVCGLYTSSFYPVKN

[4] = Bioavailability after oral administration of 20 mg/kg in rat; type: ADME, organism-based; details: in vivo
Summary of the method: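 Rats dosed orally at 20 mg/kg as a 1% methocel suspension, dosing volume 10 mL/kg; plasma levels followed over time and oral bioavailability derived.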

[5] = Half life period in rat after (iv) administration; type: ADME, organism-based; details: in vivo
Summary of the method: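 Rats dosed intravenously in PEG-200/water (3:2), dosing volume 1 mL/kg; half-life derived from mean plasma levels.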

Cathepsin K [6] = target: T1, Cathepsin K; test: Inhibitory constant against human cathepsin K; summary of the method: as §1
Cathepsin K [7] = target: T1, Cathepsin K; test: Effect of 10 mM of GSH on the inhibitory activity of compound against Cathepsin K, at pH 5.5
Summary of the method: (§2)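 Recombinant human cathepsin K IC50 with 10 mM glutathione at pH 5.5 or pH 7.0. Compounds preincubated 30 min with GSH before enzyme addition, then 30 min with enzyme before 25 μM Z-Phe-Arg-pNA. Activity read as OD increase at 405 nm. IC50 fitted to a four-parameter logistic model.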

Cathepsin K [8] = target: T1, Cathepsin K; test: Inhibition of Cathepsin K at pH 7
Summary of the method: (§3)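 Recombinant human cathepsin K IC50 without glutathione at pH 5.5 or 7.0. Compound preincubated 30 min with enzyme, then 25 μM Z-Phe-Arg-pNA added. Activity read as OD increase at 405 nm. Percent inhibition set against a vehicle control. IC50 from a four-parameter logistic fit.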

Cathepsin K [9] = target: T1, Cathepsin K; test: Inhibition of Cathepsin K at pH 5.5; summary of the method: as §3
Cathepsin K [10] = target: T1, Cathepsin K; test: Effect of 10 mM of GSH on the inhibitory activity against Cathepsin K, at pH 7; summary of the method: as §2

Chain of Procathepsin L (P07711 whole entry): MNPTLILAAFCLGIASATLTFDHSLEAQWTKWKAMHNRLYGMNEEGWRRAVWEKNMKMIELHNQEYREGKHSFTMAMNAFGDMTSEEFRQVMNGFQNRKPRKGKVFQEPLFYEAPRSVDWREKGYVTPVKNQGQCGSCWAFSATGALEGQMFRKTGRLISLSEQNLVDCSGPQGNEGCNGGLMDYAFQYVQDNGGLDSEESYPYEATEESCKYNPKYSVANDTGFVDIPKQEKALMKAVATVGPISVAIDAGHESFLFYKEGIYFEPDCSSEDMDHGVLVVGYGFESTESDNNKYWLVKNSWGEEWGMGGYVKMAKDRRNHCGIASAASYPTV

| Compound | IC50 (Cathepsin K [1]) [nM] | IC50 (Cathepsin B) [nM] | IC50 (Procathepsin L) [nM] | IC50 (Cathepsin K [2]) [nM] | k off [3] [s⁻¹] | k on [3] [M⁻¹ s⁻¹] | IC50 (Papain) [nM] | bioavailability [4] [%] | half-life [5] [h] | IC50 (Cathepsin K [6]) [nM] | Ki (Cathepsin K [6]) [nM] | IC50 (Cathepsin K [7]) [nM] | IC50 (Cathepsin K [8]) [nM] | IC50 (Cathepsin K [9]) [nM] | IC50 (Cathepsin K [10]) [nM] |
| --- | --- | --- | --- | --- | --- | --- | --- | --- | --- | --- | --- | --- | --- | --- | --- |
| N#CN1CC(OCC2CCCCC2)C1 | 20 | 500 | 100 |  |  |  |  |  |  |  |  |  |  |  |  |
| N#CN1CCC(NS(=O)(=O)c2ccccc2)C1 (stereo not given) | 50 | 1400 | 80 | 18 | 0.0019 | 19900 | 230 | 38 | 2 | 81 | 90 |  |  |  |  |
| N#CN1CCC1 | 100 | 2000 | 430 |  |  |  |  |  |  |  |  | 480 | 880 | 450 | > 100000 |
| N#CN1CCCC1CNC(=O)c1ccccc1 (stereo not given) | 13700 | 75000 | 23000 |  |  |  |  |  |  |  |  |  |  |  |  |
| N#CN1Cc2cc3ccccc3nc2C1 | 370 | 2300 | 450 | 360 | 0.0025 | 6590 |  |  |  | 370 | 380 | 360 | 280 | 340 | 11400 |
| N#CN1CCCC1CNS(=O)(=O)c1ccccc1 (stereo not given) | 12100 |  | 11500 |  |  |  |  |  |  |  |  |  |  |  |  |
| N#CN1CCC(CNS(=O)(=O)c2ccccc2)C1 (stereo not given) | 200 | 1500 | 350 |  |  |  |  |  |  |  |  |  |  |  |  |
| CCN(C#N)CC | > 100000 | > 100000 | > 100000 |  |  |  |  |  |  |  |  |  |  |  |  |
| N#CN1CC(CNC(=O)c2ccccc2)C1 | 70 | 250 | 650 |  |  |  |  |  |  |  |  |  |  |  |  |
| N#CN1CCC(COCc2ccccc2)C1 (stereo not given) | 100 | 1100 | 150 |  |  |  |  |  |  |  |  |  |  |  |  |
| N#CN1CCC(NC(=O)c2ccc(-c3ccccc3)cc2)C1 (stereo not given) | 290 | 300 | 850 |  |  |  |  |  |  |  |  |  |  |  |  |
| N#CN1CC(OCc2ccccc2)C1 | 40 | 500 | 100 |  |  |  |  |  |  |  |  |  |  |  |  |
| N#CN1CCC(NC(=O)c2ccccc2)C1 (stereo not given) | 370 | 4200 | 1750 |  |  |  |  |  |  |  |  |  |  |  |  |
| N#CN1CC(CNC(=O)C2CCCCC2)C1 |  |  |  | 10 |  |  |  |  |  |  |  | 27 | 38 | 16 | > 100000 |
| N#CN1CCCC1 [CYANO-PYRROLIDINE] | 1000 | 15000 | 4000 |  |  |  |  |  |  |  |  | 1500 | 2300 | 1630 | 3400 |
| N#CN1CC(CNS(=O)(=O)c2ccccc2)C1 | 20 | 300 | 50 |  | 0.0028 | 141000 |  |  |  | 17 | 20 |  |  |  |  |
| N#CN1CCC(NC(=O)OCc2ccccc2)C1 (stereo not given) | 40 | 200 | 54 | 20 | 0.0056 | 67300 |  |  |  | 40 | 140 | 90 | 50 | 60 | 150 |
